Where two headings read alike, the source gives them in different places.
What was measured:
[1] = test system: cancer cell; settings: Annexin V flow cytometry; cited from earlier work
[2] = test system: A-549 lung, HCT-8 intestinal, RPMI-7951 skin, TE671 brain, and KB cervical cancer cells; settings: range over all cell types; cited from earlier work
[3] = test system: C4-2 cells; test: Cell growth curves; assay type: cell-based, Human; settings: 1 μM
Outline: (§1)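 Cells were seeded at 1,000 per well in RPMI 1640 with 10% FBS, 25 mM HEPES and 1 mM pyruvate, then grown with 1 μM test compound. Read-out was confluence (% of well surface covered by adherent cells) over time, also taken after 150 h. Eight replicates per condition; mean ± S.E.M.; unpaired two-tailed t-test.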

[4] = test system: C4-2B cells; test: Cell viability and cell count; assay type: cell-based, Human; settings: 1 μM, 48 hours
Outline: (§2)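 150,000 cells per well were grown overnight, then given 1 μM test compound (ethanolic stock diluted in medium) or ethanol control for 48 h. Cells were trypsinized, pelleted (400 x g, 5 min), resuspended in PBS, stained with acridine orange/DAPI, and read for viability and count. n = 4 treated, 10 control; mean ± S.E.M.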

[5] = test system: PNT2 cells; test: Cell growth curves; assay type: cell-based, Human; settings: 1 μM
[6] = test system: C4-2 cells; test: Cell viability and cell count; assay type: cell-based, Human; settings: 1 μM, 48 hours
Outline: as §2

[7] = test system: C4-2B cells; test: Cell growth curves; assay type: cell-based, Human; settings: 1 μM
Outline: as §1

[8] = test system: PNT2 cells; test: Cell viability and cell count; assay type: cell-based, Human; settings: 1 μM, 48 hours
Outline: as §2

[9] = cited from earlier work; for neurotoxicity / crossing of the blood-brain barrier: rats and mice; for detection in brain as metabolite of 1 and 2: rat model of Parkinson's disease
[10] = test system: PNT2 cells; test: Oxygen consumption rate; assay type: cell-based, Human; settings: 1 μM
Outline: (§3)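 Mycoplasma-tested cells, 20,000 per poly-L-lysine-coated well, 16 h at 37 °C, 5% CO2. Moved to carbonate-free RPMI assay buffer (4.5 g L-1 glucose, pyruvate, pH 7.4) for 60 min CO2-free. […] Rotenone-insensitive rate subtracted; traces set to 100% pre-addition. n = 6 treated, 16 control; mean ± S.E.M.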

[11] = test system: C4-2B cells; test: Oxygen consumption rate; assay type: cell-based, Human; settings: 1 μM
Outline: as §3

[12] = test system: C4-2 cells; test: Oxygen consumption rate; assay type: cell-based, Human; settings: 1 μM
Outline: as §3

With Cc1nc(-c2nc(-c3ccc(OC(F)(F)F)cc3)no2)nn1Cc1cccc(N2CCC(S(C)(=O)=O)CC2)c1 [IACS-01079] as the compound, how does the “effect on cancer cell proliferation and viability” value [1] read?
The value was “inhibit both cancer cell proliferation and viability”.

With COc1cc2c(cc1OC)[C@@H]1C(=O)c3ccc4c(c3O[C@@H]1CO2)C[C@H](C(C)(C)O)O4 [compound 4, (6aS,12aS,5′R)-Dalpanol] as the compound, how does the “ED50 (half-maximal effective concentration), cytotoxicity” value [2] read?
The value was 0.48 to 4.83 µg/mL.

Which results are given for C=C(C)[C@H]1Cc2c(ccc3c2O[C@@H]2COc4cc(OC)c(OC)cc4[C@@H]2C3=O)O1 [compound 1, rotenone]?
proliferation (cell growth) [3]: did not proliferate; cell count [4]: affected cell counts; proliferation (cell growth) [5]: retained their ability to proliferate, albeit at a substantially reduced rate; cell count [6]: affected cell counts; proliferation (cell growth) [7]: did not proliferate; cell count [8]: affected cell counts; neurotoxicity ([9]; 3 mg kg^-1 day^-1): cause neuronal damage; crossing of the blood-brain barrier [9]: cross the blood-brain barrier

For C=C(C)[C@H]1Cc2c(ccc3c2O[C@@H]2COc4cc(OC)c(OC)cc4[C@]2(O)C3=O)O1 [compound 7, (6aR,12aR,5′R)-Rotenolone], which “detection in brain as metabolite of 1 and 2” value [9] is on record?
The value was “detected in the brains of treated animals”.

What about the “crossing of the blood-brain barrier” value [9] of the same compound?
Its value is “cross the BBB”.

Which “detection in brain as metabolite of 1 and 2” value [9] does the source give for COc1cc2c(cc1OC)[C@]1(O)C(=O)c3ccc4c(c3O[C@@H]1CO2)C=CC(C)(C)O4 [compound 8, tephrosin] here?
Its value is “detected in the brains of treated animals”.

What about the “crossing of the blood-brain barrier” value [9] of the same compound?
The value was “cross the BBB”.

For COc1cc2c(cc1OC)[C@@H]1C(=O)c3ccc4c(c3O[C@@H]1CO2)C[C@H](C(C)CO)O4 (mixture of isomers) [compound 5, (6aS,12aS,5′R,6′R)- and (6aS,12aS,5′R,6′S)-6′,7′-Dihydroamorphigenin], which “proliferation (cell growth)” value [3] is on record?
The value was “particularly affected”.

What about the cell count [4] of the same compound?
Its cell count is “marginal effects”.

What about the oxygen consumption rate [10] of the same compound?
Its oxygen consumption rate is “powerful effect”.

And the oxygen consumption rate [11]?
Its oxygen consumption rate is “powerful effect”.

What about the “proliferation (cell growth)” value [7] of the same compound?
The value was “responded”.

What about the oxygen consumption rate [12] of the same compound?
The oxygen consumption rate was “powerful effect”.

Which results are given for COc1cc2c(cc1OC)[C@@H]1C(=O)c3ccc4c(c3O[C@@H]1CO2)C=CC(C)(C)O4 [compound 2, deguelin]?
neurotoxicity ([9]; 6 mg kg^-1 day^-1): cause neuronal damage; crossing of the blood-brain barrier [9]: cross the blood-brain barrier

Source: publication PMC7611836 (Journal of natural products, 2020)
